We go through 39 molecules from ChEMBL document CHEMBL1132470, “Structure-activity relationships of novel 2-substituted quinazoline antibacterial agents” (1999).

What all share (type): functional
In assay [1] the test system is Escherichia coli. The assay can be described thus: Antibacterial activity against Escherichia coli.
In assay [2] the test system is Escherichia coli. The assay can be described thus: Antibacterial activity against Escherichia coli (#25922). In short, it runs like this: (§1)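 Bacteria were grown in nutrient broth at 37 °C. An overnight culture was added to compound in 4% DMSO/water, giving about 10⁵-10⁶ CFU/well, in duplicate. Absorbance at 595 nm was read after 24 h. MIC is reported as a range between the lowest concentration with complete growth inhibition and the next lower concentration with viable cells. Ampicillin and tetracycline were positive controls.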

The test system of assay [3] is Enterococcus faecalis. The experiment in a line: Antibacterial activity against Enterococcus faecalis (#29212). In short, it runs like this:
(§2)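 Run as a duplicate broth microdilution in Todd-Hewitt broth. An overnight culture was added to compound in 4% DMSO in water, giving about 10⁵-10⁶ CFU/well, and incubated at 37 °C. Growth was read as A595 at 24 h. MIC is given as a concentration range: complete inhibition at the upper concentration, viable cells at the lower. Ampicillin and tetracycline served as controls.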

Assay [4] concerns Klebsiella pneumoniae. The assay can be described thus: Antibacterial activity against Klebsiella pneumoniae (#13883). The essentials: as §1
The subject of assay [5] is Staphylococcus aureus. The assay can be described thus: Antibacterial activity against Staphylococcus aureus (#13709). In short, it runs like this:
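Trypticase soy broth culture was grown at 37 °C. The overnight suspension was mixed with compound in 4% DMSO in water, giving a final inoculum of about 10⁵-10⁶ CFU/well, in duplicate. Growth was read as A595 after 24 h. MIC is a concentration range, full inhibition at the higher and viability at the lower. Ampicillin and tetracycline were included as controls.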

Assay [6] deals with Streptococcus pyogenes. The experiment in a line: Antibacterial activity against Streptococcus pyogenes. The essentials:
as §2

For assay [7], the system named is Streptococcus pyogenes. The experiment in a line: Antibacterial activity against Streptococcus pyogenes (#49399).
The test system of assay [8] is Streptococcus pyogenes. The experiment in a line: Antibacterial activity against Streptococcus pyogenes (#14289). The essentials:
as §2

≈ marks a conversion by molar mass, not a printed value. Bounds are passed on as bounds.

In general, MIC refers to the smallest concentration in the dilution series that meets the test's criterion for growth inhibition. Read a high MIC as a need for much substance. Turning to `COC(=O)c1ccc(NC2CCN(c3nc(N)c4cc(OC)c(OC)cc4n3)CC2)cc1`, the MIC is 5 µM (≈ 2.19 µg/mL) in assay [1]; above 100 µM in assay [2]; 20 µM (≈ 8.75 µg/mL) in assay [3]; above 100 µM in assay [4]; above 100 µM in assay [5]; 5 µM (≈ 2.19 µg/mL) in assay [6]. The molecule further displayed an MIC in assay [7] of 5 µM (≈ 2.19 µg/mL).

Consider `COC(=O)c1nc(Cl)c(NC2CCN(Cc3ccccc3)CC2)nc1N`, for which the minimum inhibitory concentration (MIC) in assay [1] and in assay [8] was above 50 µM throughout.

Consider `COc1cc2nc(N3CCC(Nc4ccc(C(=O)O)cc4)CC3)nc(OC)c2cc1OC`, for which the MIC in assay [1] and in assay [6] was above 20 µM in each case.

Consider `Nc1nc(N2CCC(Nc3ccc(C(=O)O)cc3)CC2)nc2ccccc12`, for which the MIC in assay [1] and in assay [6] was above 100 µM throughout.

`COC(=O)c1ncc(NC2CCN(c3nc(N)c4cc(OC)c(OC)cc4n3)CC2)nc1N`: the MIC in assay [1] and in assay [8] was above 50 µM in each case.

Regarding `COc1cc2nc(N3CCC(Nc4ccc(C(=O)OC(C)(C)C)cc4)CC3)nc(O)c2cc1OC`, the minimal inhibitory concentration (MIC) in assay [1] and in assay [6] was above 100 µM in each case.

Take `COC(=O)c1ccc(NC2CCN(c3nc(N)c4cc(OC)c(OC)cc4n3)CC2)nc1`: the MIC in assay [1] is above 50 µM; in assay [6], 25 µM (≈ 11 µg/mL).

As to `COc1cc2nc(N3CCC(Nc4ccc(C(=O)O)cc4)CC3)nc(O)c2cc1OC`, the MIC in assay [1] and in assay [6] was above 20 µM each time.

As to `COC(=O)c1ccc(NC2CCN(Cc3ccccc3)CC2)cc1`, the MIC in assay [1] and in assay [6] was above 25 µM each time.

Turning to `COC(=O)c1nc(Cl)c(NC2CCN(C(=O)OC(C)(C)C)CC2)nc1N`, the MIC in assay [1] and in assay [8] was above 25 µM each time.

With `CC(C)(C)OC(=O)c1ccc(NC2CCN(S(=O)(=O)c3ccc4ccccc4c3)CC2)cc1`, the MIC in assay [1] and in assay [6] was above 25 µM each time.

As to `CC(C)(C)OC(=O)c1ccc(NC2CCN(C(=O)c3ccc4ccccc4c3)CC2)cc1`, the MIC in assay [1] and in assay [6] was above 25 µM in each case.

Regarding `COc1cc2nc(N3CCC(Nc4ccc(C(=O)O)cc4)CC3)nc(Nc3ccc(C)cc3)c2cc1OC`, the MIC in assay [1] and in assay [6] was above 20 µM in each case.

`COC(=O)c1nc(Cl)c(NC2CCNCC2)nc1N`: the MIC in assay [1] and in assay [8] was above 25 µM each time.

As to `CC(C)(C)OC(=O)c1ccc(NC2CCNCC2)cc1`, the minimal inhibitory concentration (MIC) in assay [1] and in assay [6] was above 25 µM in each case.

As to `COc1ccc2[nH]c(N3CCC(Nc4ccc(C(=O)OC(C)(C)C)cc4)CC3)nc2c1`, the MIC in assay [1] and in assay [6] was above 100 µM in each case.

Regarding `O=C(O)c1ccc(NC2CCN(c3ncccn3)CC2)cc1`, the MIC in assay [1] and in assay [6] was above 25 µM throughout.

In the case of `CC(C)(C)OC(=O)c1ccc(NC2CCN(c3nc(N)c4ccccc4n3)CC2)cc1`, the MIC in assay [1] and in assay [6] was below 100 µM throughout.

As for `COc1ccc2[nH]c(N3CCC(Nc4ccc(C(=O)O)cc4)CC3)nc2c1`, the MIC in assay [1] and in assay [6] was above 25 µM each time.

Regarding `COC(=O)c1nc(Cl)c(NNc2nc(N)c3cc(OC)c(OC)cc3n2)nc1N`, the minimal inhibitory concentration (MIC) in assay [1] and in assay [8] was above 50 µM throughout.

Regarding `COc1cc2cnc(N3CCC(Nc4ccc(C(=O)OC(C)(C)C)cc4)CC3)nc2cc1OC`, the MIC in assay [1] and in assay [6] was above 20 µM throughout.

Consider `COc1cc2nc(N3CCC(Nc4ccc(C(=O)O)cn4)CC3)nc(N)c2cc1OC`, for which the MIC in assay [1] and in assay [6] was above 50 µM throughout.

On to `COc1cc2nc(N3CCC(Nc4ccc(C(=O)OC(C)(C)C)cc4)CC3)nc(N)c2cc1OC`, for which the MIC in assay [1] was 6 µM (≈ 2.88 µg/mL); in assay [2], above 100 µM; in assay [3] it was 6 µM (≈ 2.88 µg/mL); in assay [4], above 100 µM; in assay [5] it was above 100 µM; in assay [6] it was 3 µM (≈ 1.44 µg/mL). In addition, the MIC in assay [7] was determined as 6 µM (≈ 2.88 µg/mL).

As to `CC(C)(C)OC(=O)c1ccc(NC2CCN(c3ncccn3)CC2)cc1`, the MIC in assay [1] and in assay [6] was above 25 µM throughout.

Turning to `COC(=O)c1nc(Cl)c(NC2CCN(c3nc(N)c4cc(OC)c(OC)cc4n3)CC2)nc1N`, the MIC in assay [1] was above 25 µM; in assay [8], 12 µM (≈ 5.87 µg/mL).

Consider `COc1cc2cnc(N3CCC(Nc4ccc(C(=O)O)cc4)CC3)nc2cc1OC`, for which the MIC in assay [1] and in assay [6] was above 20 µM throughout.

As to `COc1cc2nc(N3CCC(Nc4ccc(C(=O)OC(C)(C)C)cc4)CC3)nc(Nc3ccc(C)cc3)c2cc1OC`, the MIC in assay [1] came to 10 µM (≈ 5.7 µg/mL); in assay [6] it was 2.5 µM (≈ 1.42 µg/mL).

As for `O=C(O)c1ccc(NC2CCN(c3ccc4ccccc4c3)CC2)cc1`, the MIC in assay [1] and in assay [6] was above 25 µM each time.

`COc1cc2nc(N3CCC(Nc4nc(N)c(C(=O)O)nc4Cl)CC3)nc(N)c2cc1OC`: the MIC in assay [1] and in assay [8] was above 100 µM each time.

On to `COc1cc2nc(N3CCC(Nc4ccc(C(=O)O)cc4[N+](=O)[O-])CC3)nc(N)c2cc1OC`, for which the MIC in assay [1] and in assay [8] was above 20 µM each time.

`CC(C)(C)OC(=O)c1ccc(NC2CCN(c3ccc4ccccc4c3)CC2)cc1`: the MIC in assay [1] and in assay [6] was above 25 µM throughout.

As for `O=C(O)c1ccc(NC2CCN(S(=O)(=O)c3ccc4ccccc4c3)CC2)cc1`, the minimum inhibitory concentration (MIC) in assay [1] and in assay [6] was above 25 µM each time.

`COc1cc2nc(N3CCC(Nc4ccc(C(=O)OC(C)(C)C)cc4)CC3)nc(OC)c2cc1OC`: the MIC in assay [1] and in assay [6] was below 100 µM throughout.

As for `O=C(O)c1ccc(NC2CCN(Cc3ccccc3)CC2)cc1`, the MIC in assay [1] and in assay [6] was above 25 µM throughout.

`COc1cc2nc(N3CCC(Nc4ccc(C(=O)O)cc4)CC3)nc(N)c2cc1OC`: the minimal inhibitory concentration (MIC) is 0.4 µM (≈ 0.169 µg/mL) in assay [1]; 60 µM (≈ 25.4 µg/mL) in assay [2]; above 100 µM in assay [3]; 6 µM (≈ 2.54 µg/mL) in assay [4]; 6 µM (≈ 2.54 µg/mL) in assay [5]; above 25 µM in assay [6]. The MIC in assay [7] was above 25 µM.

As to `COc1cc2nc(N3CCC(Nc4ccc(C(=O)OC(C)(C)C)cc4[N+](=O)[O-])CC3)nc(N)c2cc1OC`, the MIC was found to be 25 µM (≈ 13.1 µg/mL) in assay [1] and 50 µM (≈ 26.2 µg/mL) in assay [8].

`O=C(O)c1ccc(NC2CCN(C(=O)c3ccc4ccccc4c3)CC2)cc1`: the MIC in assay [1] and in assay [6] was above 25 µM in each case.

Turning to `COc1cc2nc(N3CCC(Nc4cnc(C(=O)O)c(N)n4)CC3)nc(N)c2cc1OC`, the MIC in assay [1] and in assay [6] was above 25 µM throughout.

For `CC(C)(C)OC(=O)c1ccc(NC2CCN(Cc3ccccc3)CC2)cc1`, the MIC in assay [1] and in assay [6] was above 25 µM each time.
